Measured values published in PubChem BioAssay.
Activity calls are given as the source filed them.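 Rule for the calls, unless noted: active = inhibition at or above 50% at 10 µM; inactive = inhibition below 50%.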

Key:
[1] = inhibitors of TNFa-induced NFkB p65 translocation, primary screen, imaging, HUVEC, MLSMR starter and 10KST1 sets (AID 438;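 active = inhibition above 20% together with a positive visual image hit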;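 note: compound added about 3h40 before a 20 min TNFalpha stimulation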;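 for inhibition: signal is the nuclear over cytoplasmic p65 intensity ratio per well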); conditions: HUVEC TNFa-induced p65 nuclear translocation; cell count: measured here: nuclei count (cytotoxicity indicator), at 2.08 µM; inhibition: at 2 µM, stronger effect = higher value, 0% TNFa-plus-vehicle, 100% no-TNFa wells
[2] = inhibitors of mutant huntingtin aggregation, primary screen, imaging, exon1htt(103Q)mCFP cells, high-content imaging (AID 483;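 active = visual image review flags a hit and inhibition of aggregation exceeds 20%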;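 note: compound exposure lasted 3 days before fixation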;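 for nuclei count: percent of the per-plate median nuclei count of sample wells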); conditions: exon1htt(103Q)mCFP cell line, aggregate imaging, at 2 µM; inhibition of aggregation: stronger effect = higher value; nuclei count: measured here: cell count, toxicity
[3] = inhibitors of E-selectin induction by TNFa, primary screen, imaging, HUVEC, immunofluorescence, MLSMR starter and 10KST1 sets (AID 487;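 active = visually confirmed hit in the image check and inhibition above 20%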;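 for inhibition: signal is fraction of cell area covered by stained E-selectin grains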;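 for nuclei count: 100% = median nuclei count of all wells on the same plate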); conditions: HUVEC TNFalpha-induced E-selectin immunofluorescence imaging, at 2 µM; inhibition: stronger effect = higher value; nuclei count: measured here: cell number, toxicity
[4] = molecular target: Voltage-gated potassium channel subunit beta-2 (Rattus norvegicus) (UniProt P62483); assay: KvBeta enzyme negative modulators, primary screen, biochemical, NADPH fluorescence (AID 622;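 active = fluorescence slope higher than the sample average by over 3 SD, cut at about -0.22 in these data, passing the limit was not always enough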;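 note: slope of raw intensity against log time taken from 70 to 1610 s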); conditions: recombinant KvBeta, 4-cyanobenzaldehyde reduction, at 10 µM, stronger effect = higher value
[5] = molecular target: Voltage-gated potassium channel subunit beta-2 (Rattus norvegicus) (UniProt P62483); assay: KvBeta positive modulators, primary screen, biochemical, NADPH fluorescence (AID 623;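 active = NADPH fluorescence slope more negative than the mean of all samples by about 3 SD, 99.7% confidence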;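 note: fluorescence intensity change per second fitted from 20 to 320 s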); conditions: Recombinant KvBeta, NADPH fluorescence decrease slope, 10 min; at 10 µM; stronger effect = lower value
[6] = molecular target: Muscarinic acetylcholine receptor M4 (Homo sapiens) (UniProt P08173); assay: compounds altering M4/GIRK thallium flux, either direction, primary screen, M4 allosteric agonist project, cell-based, HEK293 M4/GIRK, BTC-AM (AID 625;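 active = fluorescence slope after compound addition differing from the mean of all tested samples at 99.7% confidence, mostly higher but some lower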;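 note: thallium influx through GIRK channels coupled to M4 in HEK293 cells with BTC-AM dye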); conditions: at 10 µM, actives lie on both sides
Outline: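 assay system = HEK293 cells with M4 receptor and GIRK channels | medium = pH 7.3 thallium assay buffer | doses = 10 µM final, single point | timing = cells overnight at 37 °C, BTC-AM loading 1 h, reads 2 min total | signal = BTC-AM fluorescence, 1 Hz kinetic reads | read-out = post-addition slope, 15–24 s, of baseline-normalized fluorescence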

[7] = inhibitors of Sendai virus-induced IRF3 signaling, primary screen, TLR/RLR signaling modifier project, cell-based, Sendai virus stimulus, luciferase, 10K MLSCN set (AID 602276); conditions: HEK293 RL24 IRF3 luciferase reporter, at 10 µM, stronger effect = higher value;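 note: firefly luciferase from ISG56 promoter only with Renilla not read in this screen; 0% = Sendai virus plus DMSO and 100% = medium plus DMSO without virus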
[8] = inhibitors of poly I:C-induced TLR3 signaling, primary screen, cell-based, poly I:C stimulus, luciferase, 10K MLSCN set (AID 602277;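 active = inhibition of the reporter signal at or above 50%; inactive = inhibition below 50%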); conditions: HEK293-TLR3 RL24 IRF3 luciferase reporter, at 10 µM, stronger effect = higher value

Sequence of Muscarinic acetylcholine receptor M4 (Homo sapiens) (P08173 whole entry, looked up): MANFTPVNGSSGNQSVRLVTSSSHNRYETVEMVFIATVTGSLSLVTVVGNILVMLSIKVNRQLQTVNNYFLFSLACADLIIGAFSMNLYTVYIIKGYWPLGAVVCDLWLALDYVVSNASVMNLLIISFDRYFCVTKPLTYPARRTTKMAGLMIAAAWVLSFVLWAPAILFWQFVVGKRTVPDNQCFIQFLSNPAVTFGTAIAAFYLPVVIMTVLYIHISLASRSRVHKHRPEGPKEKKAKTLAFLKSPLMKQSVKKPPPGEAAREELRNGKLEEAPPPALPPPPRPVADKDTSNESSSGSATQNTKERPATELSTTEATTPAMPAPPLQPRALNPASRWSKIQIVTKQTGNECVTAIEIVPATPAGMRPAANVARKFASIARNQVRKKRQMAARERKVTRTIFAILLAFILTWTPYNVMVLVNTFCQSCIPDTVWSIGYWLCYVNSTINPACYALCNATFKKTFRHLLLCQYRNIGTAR
Sequence of Voltage-gated potassium channel subunit beta-2 (Rattus norvegicus) (P62483 whole entry, looked up): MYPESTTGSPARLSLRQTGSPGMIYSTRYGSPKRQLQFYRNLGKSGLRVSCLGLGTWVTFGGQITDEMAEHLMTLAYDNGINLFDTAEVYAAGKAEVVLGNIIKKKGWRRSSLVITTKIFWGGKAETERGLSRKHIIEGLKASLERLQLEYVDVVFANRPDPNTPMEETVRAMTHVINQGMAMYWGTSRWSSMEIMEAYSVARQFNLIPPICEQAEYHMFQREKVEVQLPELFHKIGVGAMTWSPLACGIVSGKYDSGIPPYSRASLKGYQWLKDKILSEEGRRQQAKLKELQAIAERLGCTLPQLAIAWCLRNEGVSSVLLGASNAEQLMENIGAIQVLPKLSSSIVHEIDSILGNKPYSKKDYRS

| Compound | cell count [1] | inhibition [1] | inhibition of aggregation [2] | nuclei count [2] | inhibition [3] | nuclei count [3] | fluorescence slope [4] | NADPH fluorescence slope [5] | fluorescence slope [6] | inhibition [7] | inhibition [8] |
| --- | --- | --- | --- | --- | --- | --- | --- | --- | --- | --- | --- |
| CCOC(=O)c1ccc(N2C(=O)C3CC=CCC3C2=O)cc1 (stereo unspecified) | 640 | -6.3% (inactive) | -0.1% (inactive) | 104% | 40.6% (inactive) | 101% | -0.545 (inactive) | -1.8e-05 (inactive) | 0.00473 (inactive) | 1.51% (inactive) | -1.14% (inactive) |
| Cc1nc2ccccn2c1C(=O)NCCCN1CCOCC1 | 521 | -7.5% (inactive) | 3% (inactive) | 102% | 11.8% (inactive) | 102% | -0.461 (inactive) | 0.000108 (inactive) | 0.0064 (inactive) | 4.89% (inactive) | 12.3% (inactive) |
| CCOC(=O)C1C(=O)NC(SCC(=O)Nc2nccs2)=C(C#N)C1c1ccccc1OCC (stereo unspecified) | 605 | -27.7% (inactive) | -20.6% (inactive) | 120% | 20.7% (inactive) | 104% | -0.454 (inactive) | -3.1e-05 (inactive) | 0.00515 (inactive) | 19.6% (inactive) | 20.1% (inactive) |
| COC(=O)c1[nH]c2cc(OC)ccc2c1NC(=O)CN1CCOCC1 | 346 | 1.4% (inactive) | -17.1% (inactive) | 105% | -117% (inactive) | 117% | -0.535 (inactive) | -1.7e-05 (inactive) | 0.00517 (inactive) | 13.1% (inactive) | 7.58% (inactive) |
| N#Cc1c(-c2ccccc2)nc(SCc2nc(N)nc(N3CCCCC3)n2)[nH]c1=O | 401 | -14% (inactive) | 13% (inactive) | 85.3% | -20.8% (inactive) | 97.8% | -0.442 (inactive) | 0.000117 (inactive) | 0.00582 (inactive) | 14.8% (inactive) | -10.4% (inactive) |
| COc1ccc(C(=O)OC(COc2ccccc2)Cn2ccnc2)cc1 (stereo unspecified) | 348 | -7.4% (inactive) | -15.3% (inactive) | 98% | 13.4% (inactive) | 118% | -0.291 (inactive) | 6.7e-06 (inactive) | 0.00691 (inactive) | -15.3% (inactive) | -24.8% (inactive) |
| CCC(C)N=C1SCC(C)(/C=N/O)S1 (stereo unspecified) | 367 | -7.2% (inactive) | 16.5% (inactive) | 80.1% | -31.5% (inactive) | 122% | -0.55 (inactive) | -6.5e-05 (inactive) | 0.00292 (inactive) | 9.86% (inactive) | 2.1% (inactive) |
| CC(=O)Nc1ccc(S(=O)(=O)N(CC(=O)O)Cc2ccccc2)cc1 | 487 | 6% (inactive) | 4.7% (inactive) | 107% | -167% (inactive) | 130% | -0.575 (inactive) | -4.6e-05 (inactive) | 0.00557 (inactive) | 8.06% (inactive) | 14.2% (inactive) |
| N#Cc1c(N2C(=O)C3C4C=CC(C4)C3C2=O)sc2c1CCC2 (stereo unspecified) | 493 | -24.7% (inactive) | -12.7% (inactive) | 92.9% | -17.4% (inactive) | 96.7% | -0.417 (inactive) | -5.2e-05 (inactive) | 0.00524 (inactive) | 14.5% (inactive) | 18.6% (inactive) |
| O=S(=O)(c1ccc2c(c1)OCCO2)N(Cc1ccc(F)cc1)Cc1nnc(-c2cccs2)o1 | 383 | -21.4% (inactive) | -14.7% (inactive) | 106% | -14.4% (inactive) | 119% | -0.543 (inactive) | -0.000116 (inactive) | 0.00797 (inactive) | 13.3% (inactive) | 26.7% (inactive) |
| CCOC(=O)c1ccc(NC(=O)CC2SC(=NC)N(C)C2=O)cc1 (stereo unspecified) | 401 | 14.6% (inactive) | -8.2% (inactive) | 103% | -14.5% (inactive) | 110% | -0.48 (inactive) | -5.8e-05 (inactive) | 0.00547 (inactive) | 13.7% (inactive) | 17.7% (inactive) |
| O=C1CSC(c2cn(-c3ccccc3)nc2-c2ccccc2)N1Cc1ccco1 (stereo unspecified) | 480 | -6.3% (inactive) | 5.2% (inactive) | 108% | -89.3% (inactive) | 88.2% | -0.568 (inactive) | -2.8e-05 (inactive) | 0.00714 (inactive) | -1.04% (inactive) | 11.5% (inactive) |
| CC1CN(c2c3c(nc4ncnn24)CCCC3)CC(C)O1 (stereo unspecified) | 752 | 0% (inactive) | -14.4% (inactive) | 99.9% | -31.5% (inactive) | 106% | -0.481 (inactive) | 3.1e-05 (inactive) | 0.00504 (inactive) | 14.7% (inactive) | 21.5% (inactive) |
| CCOC(=O)c1oc2ccccc2c1CSc1nnnn1-c1ccc(OC)cc1 | 381 | -7.7% (inactive) | 6.8% (inactive) | 95.4% | -102% (inactive) | 110% | -0.54 (inactive) | -4.1e-05 (inactive) | 0.00514 (inactive) | 25.7% (inactive) | 30.2% (inactive) |
| CC(=O)c1c(C)[nH]c(C(=O)Nc2ccc3c(c2)OCCO3)c1C | 402 | -3.5% (inactive) | -4.8% (inactive) | 115% | -18.4% (inactive) | 114% | -0.596 (inactive) | 6.7e-06 (inactive) | 0.00406 (inactive) | -15.9% (inactive) | -58% (inactive) |
| COc1ccc(/C=N/n2c(=O)[nH]c3c([nH]c4ccc(C)cc43)c2=O)cc1CN1CCOCC1 | 643 | 2.6% (inactive) | 16.8% (inactive) | 74.3% | 4.3% (inactive) | 98.4% | -0.407 (inactive) | -0.000488 (inactive) | 0.00369 (inactive) | -0.771% (inactive) | 11.2% (inactive) |
| NC(=O)c1sc2nc(N3CCCCC3)c3c(c2c1N)CCCC3 | 369 | 8.4% (inactive) | -12.2% (inactive) | 118% | 26.5% (inactive) | 111% | 1.5e-14 (active) | 0 (inactive) | 0.00601 (inactive) | 1.9% (inactive) | 10.7% (inactive) |
| CCn1cnc2cc(NCc3cccc(OC)c3O)ccc21 | 322 | -2.8% (inactive) | -3.1% (inactive) | 94.7% | -18.2% (inactive) | 88% | -0.437 (inactive) | -4.8e-05 (inactive) | 0.00434 (inactive) | -3.88% (inactive) | -26.2% (inactive) |
| Cc1ccc(-n2nc(-c3cccs3)cc2C(=O)NCC2CCCO2)c(C)c1 (stereo unspecified) | 490 | -1.7% (inactive) | -12.1% (inactive) | 15.1% | -9.6% (inactive) | 110% | -0.405 (inactive) | -8.6e-05 (inactive) | 0.00713 (inactive) | 7.58% (inactive) | 20.7% (inactive) |
| CCCCNC(=O)CN(C1CCCCC1)S(C)(=O)=O | 422 | 1.2% (inactive) | -3.6% (inactive) | 99.8% | -22.8% (inactive) | 103% | -0.551 (inactive) | 1.8e-07 (inactive) | 0.0049 (inactive) | 16.6% (inactive) | 14.9% (inactive) |
| C=CCn1c(SCc2cc(=O)n3ccsc3n2)nnc1C1CCCCC1 | 439 | 3.8% (inactive) | -27.5% (inactive) | 104% | 3.6% (inactive) | 116% | -0.561 (inactive) | -1.8e-05 (inactive) | 0.00775 (inactive) | 9.44% (inactive) | 21.1% (inactive) |
| Nc1nc(-c2ccccc2)cc(C(F)(F)F)n1 | 457 | -7.5% (inactive) | 1.3% (inactive) | 98.1% | -11.2% (inactive) | 107% | -0.571 (inactive) | 1.4e-06 (inactive) | 0.00753 (inactive) | 11% (inactive) | 6.96% (inactive) |
| CC1(C)CC(=O)c2c(O)cc(O)cc2O1 | 652 | -15.6% (inactive) | -5.4% (inactive) | 83.3% | -55.7% (inactive) | 99.8% | -0.482 (inactive) | -4.2e-05 (inactive) | 0.00586 (inactive) | 5.4% (inactive) | -1.77% (inactive) |
| O=C1C2C3C=CC(C3)C2C(=O)N1CNc1ccc(O)cc1 (stereo unspecified) | 307 | 8.9% (inactive) | -9.8% (inactive) | 108% | 32.1% (inactive) | 106% | -0.507 (inactive) | 2.6e-05 (inactive) | 0.00588 (inactive) | 4.46% (inactive) | 2.67% (inactive) |
| O=C(CCCN1C(=O)c2ccccc2C1=O)Oc1ccc(F)cc1 | 735 | -11.6% (inactive) | -0.5% (inactive) | 106% | 17.3% (inactive) | 96.8% | -0.512 (inactive) | 1.4e-05 (inactive) | 0.00485 (inactive) | 12.5% (inactive) | 18.6% (inactive) |
| CN(C)C=Nc1nonc1N | 429 | 9% (inactive) | -2% (inactive) | 105% | 24.6% (inactive) | 99.3% | -0.584 (inactive) | -7.3e-05 (inactive) | 0.00382 (inactive) | 18% (inactive) | 21% (inactive) |
